Screens: PubChem BioAssay, several laboratories
hK5 inh – inhibitors of human kallikrein 5 | Q9Y337 | recombinant hK5, fluorogenic AMC substrate cleavage | inhibition, % at 5 µM | 210,000 compounds, 0.59% hits;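 active means inhibition of 40% or more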;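 further: 0% = enzyme controls without compound and 100% = no-enzyme blanks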
thrombin 1536 – blocks human thrombin protease activity; P00734; alpha-thrombin, Boc-VPR-AMC fluorogenic substrate cleavage; inhibition, % at 5 µM; 220,000 compounds, 0.26% hits;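 active means inhibition at or above 40%; inactive means inhibition below 40%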;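 further: 0% = enzyme with no compound and 100% = wells without enzyme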
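Material: human alpha-thrombin protein; Also added: Boc-VPR-AMC substrate, 15 µM final; Timing: enzyme reaction carried out at room temperature; Signal: fluorescence, ex 355 nm, em 460 nm; Measure: % inhibition of thrombin; Controls: enzyme without compound as high, wells lacking enzyme as low.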
Calpain2 inh – inhibitors of pig calpain II. inhibition, % at 16 µM. 220,000 compounds, 0.37% hits. AID 1236. purified calpain II, fluorogenic peptide substrate, 30 min;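 active means inhibition above about 50%, limit read from the data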
FXIIa inh 1536 – inhibitors of human coagulation factor XIIa | AID 800 | P00748 | purified FXIIa, Boc-QGR-AMC fluorogenic substrate, 2 h | inhibition, % at 5 µM | 220,000 compounds, 0.3% hits; in the data active means inhibition above about 40%;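 further: 0% = enzyme with no compound and 100% = blank without enzyme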
FXIa inh 1536 – inhibitors of human coagulation factor XIa | P03951 | purified FXIa, Boc-Glu-Ala-Arg-AMC fluorogenic substrate | inhibition, % at 5 µM | 220,000 compounds, 0.14% hits;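 active means inhibition of at least 40%; inactive means inhibition below 40%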;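 further: fluorescence of freed AMC excited at 355 nm; 0% = enzyme without compound and 100% = no enzyme blank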
Target sequence (P03951 19-387 limits assumed): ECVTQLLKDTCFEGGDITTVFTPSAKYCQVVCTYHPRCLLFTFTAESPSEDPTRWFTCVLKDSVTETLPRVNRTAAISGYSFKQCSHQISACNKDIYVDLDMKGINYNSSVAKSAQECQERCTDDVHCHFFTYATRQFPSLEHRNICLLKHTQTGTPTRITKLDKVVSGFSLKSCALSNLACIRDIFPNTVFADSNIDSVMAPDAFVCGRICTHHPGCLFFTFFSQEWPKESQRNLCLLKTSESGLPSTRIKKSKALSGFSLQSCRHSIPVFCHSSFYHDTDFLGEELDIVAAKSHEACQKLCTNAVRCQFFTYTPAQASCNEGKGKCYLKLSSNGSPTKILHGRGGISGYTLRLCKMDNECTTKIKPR
Target sequence (P03951 388-625 limits assumed): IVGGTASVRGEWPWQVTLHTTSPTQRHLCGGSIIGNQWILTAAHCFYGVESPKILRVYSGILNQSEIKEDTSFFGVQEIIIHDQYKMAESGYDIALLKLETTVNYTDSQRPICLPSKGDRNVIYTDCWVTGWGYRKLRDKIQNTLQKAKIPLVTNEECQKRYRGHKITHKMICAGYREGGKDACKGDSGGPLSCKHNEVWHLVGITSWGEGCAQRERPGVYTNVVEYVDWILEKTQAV
The depositor's hits bear a star; / = not tested or not shown. Sampled rows, rich in hits. Any-hit rate of the full collection: about 1.4%.

SMILES | hK5 inh | thrombin 1536 | Calpain2 inh | FXIIa inh 1536 | FXIa inh 1536
COc1ccc(NC(=O)c2ccco2)cc1NC(=O)c1cc2ccccc2o1 | 54* | 21 | -139 | 3 | -1
O=C(Cc1cccs1)Nc1nnc(Cc2ccccc2)s1 | -83 | -1 | -61 | 4 | 3
Cn1c(SCC(=O)NCc2cccs2)nnc1-c1cccs1 | 52* | 16 | 2 | 15 | 10
CC(=O)c1cccc(N(CC(=O)O)S(C)(=O)=O)c1 | 8 | -4 | -19 | 7 | -8
COc1ccc(NC(=O)CN2C(=O)/C(=C3\SC(=S)N(C4CCS(=O)(=O)C4)C3=O)c3ccccc32)cc1 (stereo unspecified) | 2 | 0 | 56* | 1 | 2
Cc1nn(Cc2ccc(Cl)cc2Cl)c(C)c1NC(=O)CCl | -5 | 5 | 16 | 28 | 19
NS(=O)(=O)c1ccc(NC(=O)COC(=O)C23CC4CC(CC(C4)C2)C3)cc1 | -20 | -3 | 58* | 8 | 6
CC(C)Cn1c(-c2ccccc2)nc2ccccc2c1=O | -3 | 1 | 18 | 42* | 32
CCC(C)NCCOc1ccc(C)cc1[N+](=O)[O-] (stereo unspecified) | / | 41* | 11 | 23 | 12
O=C(Nc1cccc(C(F)(F)F)c1)N1CCN(C(=O)Nc2cccc(C(F)(F)F)c2)CC1 | 55* | 21 | 15 | 27 | 15
COC(=O)c1ccc(CNC(=O)COC(=O)c2ccc(N(C)C)cc2)cc1 | 3 | -14 | -14 | 4 | -2
O=C(O)c1cc(/C=N\O)ccc1OCc1ccccc1 | 51* | 8 | 9 | 2 | 3
CN1CCN(S(=O)(=O)c2ccc(N3CCc4ccccc4C3)nc2)CC1 | -6 | 3 | -10 | 11 | -5
CCC(CO)NC1=C([N+](=O)[O-])C(=O)CC(C)(C)C1 (stereo unspecified) | 50* | 15 | 14 | 18 | 18
CCCCC(=O)Nc1sc2c(c1-c1nc3ccccc3s1)CCN(C(C)=O)C2 | -2 | 6 | -387 | 20 | -1
COc1ccc(/C=C2\SC(=S)NC2=O)cc1OS(=O)(=O)c1ccc(NC(C)=O)cc1 | 0 | -3 | -64 | 11 | 1
Cc1cc(C)n(CC2CC(=O)N(c3ccc(Cl)c(Cl)c3)C2=O)n1 (stereo unspecified) | 54* | 21 | 37 | 16 | 18
O=C(CSc1ccccn1)C12CC3CC(CC(C3)C1)C2 | 1 | 0 | 51* | 10 | -1
Cc1ccc(S(=O)(=O)ON2C(=O)c3ccccc3C2=O)c(C)c1 | 13 | 62* | -11 | 47* | 57*
O=C(Nc1ccc(Cl)cc1)Nc1ccccc1C(=O)NCc1ccco1 | 51* | 5 | 11 | 31 | 104*
CC(=O)c1c(C(C)=O)c(C)n(C(c2ccccc2)c2ccccc2)c1C | 0 | -3 | 51* | 3 | -3
O=C(COC(=O)CCc1ccccc1)Nc1ncc(Cl)cc1Cl | 3 | 42* | 17 | 17 | 6
Cc1nn(-c2ccccc2)c(Cl)c1/C=N/NC(=O)c1cccnc1 | -10 | -2 | 27 | 0 | 5
COc1ccccc1CC(=O)NCc1csc(-c2cccs2)n1 | 9 | 11 | 6 | 45* | 47*
O=C(OCCCC(=O)N1CCOCC1)c1ccccc1 | 42* | 5 | 20 | 18 | -3
SMILES | hK5 inh | thrombin 1536 | Calpain2 inh | FXIIa inh 1536 | FXIa inh 1536
CCCc1nc2n[nH]c(N)c2c2c1CCC2 | -4 | 3 | 38 | 55* | 35
CC(C)NC(=O)c1ccc(C(C)C)cc1 | 5 | 78* | -12 | 7 | -1
O=C(c1ccc(S(=O)(=O)N2CCCCC2)cc1)c1nnc(-c2ccc(Cl)cc2)o1 | 46* | 15 | 25 | 2 | 34
CC(=O)c1cccc(NC(=O)C(C)N2CCc3ccccc3C2)c1 (stereo unspecified) | -3 | -5 | -2 | 3 | -4
CCn1c(C)nc2cc(S(N)(=O)=O)ccc21 | 3 | -4 | -21 | 12 | -4
CCOc1ccc(C(=O)n2cnnc2N)cc1 | 41* | -3 | -7 | 38 | 7
C/C(=C\c1ccccc1)C(=O)Nc1ccc(S(=O)(=O)Nc2ncccn2)cc1 | 5 | 0 | -22 | / | 1
Cc1ccc(OCc2nnc(NC(=O)c3cccnc3)s2)cc1 | 0 | -2 | -10 | 6 | 2
Cc1sc(NC(=O)Cc2ccc3c(c2)OCO3)nc1-c1ccc2c(c1)CCN2C(=O)c1ccccc1F | -23 | 2 | -64 | 13 | 4
CC(=O)Nc1ccc(S(=O)(=O)NCC2CCC(C(=O)NCCC3=CCCCC3)CC2)cc1 (stereo unspecified) | -11 | -5 | 52* | 0 | -8
O=C(OCC(=O)N1CCCc2ccccc21)c1cnc(Cl)c(Cl)c1 | -9 | -2 | 15 | 5 | 15
Cn1c2c(c(=O)n(C)c1=O)C(CC(=O)Nc1ccccc1)C(=O)N2 (stereo unspecified) | 7 | 12 | 92* | 15 | -5
N#Cc1c2c(c(Nc3ccc(O)cc3)n3c1nc1ccccc13)CCC2 | 44* | 35 | 8 | 12 | 0
CCc1ccc(-c2ccc(SCC(=O)NCC3CCCO3)nn2)cc1 (stereo unspecified) | -9 | -3 | 8 | 2 | -6
N#C/C(=C\c1cccs1)C(=O)c1ccccc1Cl | 9 | -3 | -19 | 8 | -16
CC(C)c1ccc(NC(=O)COc2ccccn2)cc1 | 21 | 89* | 19 | 26 | 31
CCC1CCCCN1C(=O)c1sc2ncnc(N(CC)CC)c2c1C (stereo unspecified) | -4 | -9 | -14 | 8 | -5
CC(C)CN(C)C(=O)CCc1nnc(Cc2ccc(-c3ccccc3)cc2)o1 | / | -2 | 13 | 6 | 0
COC(=O)c1c(SCC(=O)Nc2ccc(C)cc2)nc(=O)[nH]c1C | 74* | 34 | 2 | 26 | 29
CCOC(=O)c1sc(NC(=O)CSc2nc3ccccc3o2)c(C(=O)OCC)c1C | -17 | -2 | 9 | 13 | 6
Cc1cc(NC(=O)CCSc2ccccc2)ccc1Br | -11 | -8 | 31 | 4 | 3
CC(C)(CN1CCN(C(c2ccccc2)c2ccccc2)CC1)NS(=O)(=O)c1ccccc1 | -1 | -5 | 20 | 2 | -3
O=C(O)c1ccc(/C=C2\SC(=S)N(Nc3ccccc3)C2=O)cc1 | 29 | 19 | 18 | 41* | 49*
COc1ccc(Cl)cc1S(=O)(=O)NCc1cccs1 | 9 | 3 | 2 | 15 | 2
CCC(=O)N/C(=N/c1nc(C)cc(C)n1)Nc1ccc(OC)cc1 | -6 | 51* | 10 | 4 | 3
CCOc1ccc(OCCNC2CCCC2)cc1 | -10 | 6 | -2 | 17 | 6
